Experiments:
[1] = test system: CR3^kd cells; experiment: Cell-based Aβ degradation assay with LA-1 treatment in CR3 knockdown cells; conditions: CR3 knockdown BV2 cells; Fig. 4 B
Procedure, shortened: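 CR3kd BV2 cells carried a stable CD11b-targeting shRNA lentivirus; controls carried empty vector. Lines were selected with 5 µg/ml puromycin and sorted for CD11b <80% of control. Cells were seeded at 250,000/well and attached overnight. Test compound or vehicle in serum-free DMEM was added 30 min before 1 µg/ml Aβ1-42. Timed samples went into 2× protease inhibitor. Total Aβ was measured by electrochemiluminescent ELISA (21D12 capture, 3D6 detection, Aβ1-40 standards).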

[2] = Mass spectrometric analysis of LA-1 in brain and plasma; assay type: in vivo, mouse; conditions: concluded from brain levels after single i.p. dose, perfused brains
Procedure, shortened: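 Male C57BL/6 mice received 500 µl of 50 µM test compound i.p., three mice per time point, sampled from 5 min to 8 h. EDTA plasma and PBS-perfused hemibrains were collected; brain was homogenised in water. Extracts diluted in methanol/acetonitrile were analysed by C18 LC-MS/MS (isocratic 85% acetonitrile, MRM m/z 420.103→375.800 and 420.103→230.000). Levels were interpolated from spiked-matrix standard curves by cubic regression.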

[3] = test system: APP-overexpressing Chinese hamster ovary cells; experiment: APP expression and processing after LA-1 treatment; assay type: cell-based; conditions: APP-overexpressing CHO cells, lysates and supernatants after 6 h; Fig. S2 A–F
Procedure, shortened: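 Cells were APP-overexpressing CHO cells exposed to test compound in serum-free culture medium. Lysates and supernatants were harvested after 6 h.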

[4] = test system: ISF Aβ; assay type: in vivo, mouse; conditions: 4-h LA-1 infusion and 12-h washout; n = 2 mice; Fig. 5 D, E
Procedure, shortened: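 A 38-kD cutoff microdialysis probe was placed in the left hippocampus (bregma −3.1, midline −2.5, 3.2 mm below dura, 12°). It was perfused at 1 µl/min with 0.15% BSA artificial CSF, pH 7.35. After 8 h baseline, test compound was reverse-dialysed at 100 µM. Fractions were collected every 60–90 min, and Aβ40 was measured by sandwich ELISA (mHJ2 capture, mHJ5.1 detection). Male mice were used.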

[5] = test system: acutely isolated microglia and PBMCs; assay type: in vivo, mouse; conditions: after 10 d of LA-1 injections; n = 5 mice per group; Fig. S2 I, J
Procedure, shortened: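 Mice received 500 µl of 50 µM test compound or DMSO vehicle in PBS i.p. daily for 10 d. Microglia were isolated from perfused, enzymatically dissociated brains with CD45 microbeads, and PBMCs by Ficoll. Cells were kept on ice, washed and Fc-blocked 15 min. They were then stained 30 min with labelled antibodies against CD162, CD62L, CD18, CD54, CD14, CD49d, CD11a and CD11b.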

[6] = test system: primary microglia; experiment: qPCR analysis of mRNA from primary microglia of LA-1-treated mice; assay type: in vivo, mouse; conditions: microglia from LA-1-treated mice, qPCR normalized to GAPDH, n = 5
Procedure, shortened: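 Mice received test compound i.p. daily for 10 d (500 µl of 50 µM; DMSO/PBS vehicle). Microglia were isolated from perfused, dissociated brains with CD45 microbeads and frozen immediately for RNA. cDNA diluted 1:20 was amplified with SYBR Green. Expression was calculated by ΔΔCt relative to GAPDH.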

- BBB penetration [2]: demonstrating BBB penetration
- Vascular adhesion markers on acutely isolated microglia and PBMCs [5]: no changes
SMILES: O=C(O)c1ccc(-c2ccc(/C=C3\SC(=S)N(Cc4ccccc4)C3=O)o2)cc1 [LA-1, Leukadherin 1]
- LA-1 effect on Aβ degradation in CR3^kd cells [1]: absent
- APP expression and processing [3]: did not change
- Reversibility of ISF Aβ reduction after exchanging drug for perfusion buffer [4]: reversible
- tPA mRNA in microglia ([6]; Fig. 4 E): significant increase
- MMP2 or MMP9 mRNA levels in microglia ([6]; Fig. 4 F): did not observe differences
